From ChEMBL document CHEMBL4376862, “Synthesis and evaluation of novel chlorophyll a derivatives as potent photosensitizers for photodynamic therapy” (Eur J Med Chem, 2020)
Active and inactive are the calls of the source. No cut-off for these calls is given here.

Assays:
A549 [1] = test: Photodynamic antitumor activity against human A549 cells xenografted in BALB/c nude mouse assessed as vascular rupture at 0.3 mg/kg, iv incubated for 24 hrs followed by laser light irradiation at 120 J/cm2 measured 24 hrs post light irradiation by H and E staining based histopathological analysis; assay type: functional, organism-based
In short: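 Tumors from PDT-treated A549 xenograft mice (0.3 mg/kg i.v., 650 nm laser 120 J/cm2 at 24 h) excised, fixed in 4% formaldehyde in PBS, paraffin-embedded, sectioned, H&E stained.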

Cavia porcellus [2] = test: Phototoxicity in guinea pig assessed as change in auricles of left ear at 4.5 mg/kg, iv in presence of 10 mW/cm2 light irradiation for 10 mins measured after 1day of light irradiation by H and E staining based microscopic analysis; assay type: organism-based; conditions: in vivo
A549 [3] = test: Induction of apoptosis in human A549 cells assessed as viable cells in presence of 1J/cm2 light irradiation measured after 4 hrs by annexin V-FITC and propidium iodide staining based flow cytometric analysis (reference value: 99.88%); assay type: functional
In short: (§1)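 After PDT at 1 J/cm2, A549 cells collected 4 h later, stained with annexin V-FITC and propidium iodide per kit instructions; flow cytometry with at least 10,000 events per sample.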

A549 [4] = test: Photodynamic antitumor activity against human A549 cells xenografted in BALB/c nude mouse assessed as survival time at 0.3 mg/kg, iv incubated for 24 hrs followed by laser light irradiation at 120 J/cm2 measured up to 70 days; assay type: functional, organism-based
In short: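 Nude mice bearing A549 xenografts, 0.3 mg/kg drug i.v. then 650 nm laser 120 J/cm2 at 180 mW/cm2 after 24 h; survival shown as Kaplan-Meier with log-rank test, n = 5.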

[5] = Drug uptake in BALB/c nude mouse xenografted with A549 cells assessed as drug level in kidney at 0.3 mg/kg, iv measured at 12 hrs by fluorescence assay; assay type: ADME, organism-based; conditions: in vivo
In short: (§2)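 A549 tumor-bearing mice dosed via tail vein (1 mg/kg in methods; 0.3 mg/kg in text) at tumors ~150–170 mm3, n = 3; whole-body imaging 0–24 h; at 6 and 12 h mice killed, heart, liver, spleen, lung, kidney, brain, tumor imaged ex vivo, excitation 420 nm, emission 650 nm.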

[6] = Drug uptake in BALB/c nude mouse xenografted with A549 cells assessed as drug level in brain at 0.3 mg/kg, iv measured at 12 hrs by fluorescence assay; assay type: ADME, organism-based; conditions: in vivo; in short: as §2
[7] = Induction of ROS generation in DMF solution assessed as ROS quantum yield at 2 uM followed by irradiation measured every 10 secs by spectrophotometric analysis; assay type: functional
[8] = Drug localization in lysosome of human A549 cells at 1 uM after 4 hrs by lyso-tracker blue based fluorescence microscopic method; assay type: ADME, subcellular; conditions: a549, 4 h
In short: (§3)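 A549 cells on coverslips at 1×10^4 cells/mL exposed to […] (so in the source) photosensitizer in complete medium for 4 h, washed, fixed in 4% paraformaldehyde 20 min, then probed 30 min at 37 °C with Mito-Tracker Green, Lyso-Tracker Blue or ER-Tracker Green; fluorescence microscopy, three repeats, minimal ambient light.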

Mus musculus [9] = test: Phototoxicity in ICR mouse assessed as change in exposed neck skin 0.45 mg/kg, iv in presence of 10 mW/cm2 light irradiation for 10 mins upto 7 days measured after 1day of light irradiation by H and E staining based microscopic analysis; assay type: organism-based; conditions: in vivo
A549 [10] = test: Induction of apoptosis in human A549 cells assessed as late apoptotic cell incubated for 4 hrs under dark condition by annexin V-FITC and propidium iodide staining based flow cytometric analysis (reference value: 0.05%); conditions: a549, 4 h
[11] = Drug uptake in BALB/c nude mouse xenografted with A549 cells assessed as drug level in spleen at 0.3 mg/kg, iv measured at 12 hrs by fluorescence assay; assay type: ADME, organism-based; conditions: in vivo; in short: as §2
Cavia porcellus [12] = test: Phototoxicity in guinea pig assessed as change in back skin weight 4.5 mg/kg, iv followed by 10 mW/cm2 light irradiation for 10 mins measured after 1day of light irradiation (reference value: 72.4 +/- 3.1 mg); assay type: organism-based; conditions: in vivo, 24 h
Mus musculus [13] = test: Phototoxicity in ICR mouse assessed as change in skin of the backs 0.45 mg/kg, iv in presence of 10 mW/cm2 light irradiation for 10 mins upto 7 days measured after 1 day of light irradiation by H and E staining based microscopic analysis; assay type: organism-based; conditions: in vivo
Mus musculus [14] = test: Phototoxicity in ICR mouse assessed as change in auricles 0.45 mg/kg, iv in presence of 10 mW/cm2 light irradiation for 10 mins upto 7 days measured after 1day of light irradiation by H and E staining based microscopic analysis; assay type: organism-based; conditions: in vivo
A549 [15] = test: Photodynamic antitumor activity against human A549 cells xenografted in BALB/c nude mouse assessed as reduction in tumor volume at 0.3 mg/kg, iv incubated for 24 hrs followed by laser light irradiation at 120 J/cm2 measured up to 14 days; assay type: functional, organism-based
In short: (§4)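 Male BALB/c nude mice (5–6 weeks, 14–16 g) given 2×10^6 A549 cells s.c. in 0.2 mL PBS; at 6–7 mm tumors randomized into ten groups; drug via tail vein, 650 nm diode laser 120 J/cm2 at 180 mW/cm2 24 h later; caliper volume a×b²/2, followed 14 days.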

[16] = Induction of apoptosis in human A549 cells assessed as viable cells incubated for 4 hrs under dark condition by annexin V-FITC and propidium iodide staining based flow cytometric analysis (reference value: 99.88%); assay type: cell-based; conditions: read-out: Activity
[17] = Induction of ROS generation in DMF solution assessed as slope of the photodegradation rate of DPBF at 2 uM followed by irradiation measured every 10 secs by spectrophotometric analysis; assay type: functional
[18] = Drug uptake in BALB/c nude mouse xenografted with A549 cells assessed as drug level in tumor tissue at 0.3 mg/kg, iv measured at 12 hrs by fluorescence assay; assay type: ADME, organism-based, Neoplasm; conditions: in vivo; in short: as §2
[19] = Drug localization in endoplasmic reticulum of human A549 cells at 1 uM after 4 hrs by DiOC6(3) ER-tracker green based fluorescence microscopic method; assay type: ADME, subcellular; conditions: a549, 4 h; in short: as §3
A549 [20] = test: Photodynamic antitumor activity against human A549 cells xenografted in BALB/c nude mouse assessed as increase in tumor tissue damage at 0.3 mg/kg, iv incubated for 24 hrs followed by laser light irradiation at 120 J/cm2 measured up to 14 days; assay type: functional, organism-based; in short: as §4
A549 [21] = test: Induction of apoptosis in human A549 cells assessed as early apoptotic cell incubated for 4 hrs under dark condition by annexin V-FITC and propidium iodide staining based flow cytometric analysis (reference value: 0.07%); conditions: a549, 4 h
A549 [22] = test: Induction of apoptosis in human A549 cells assessed as late apoptotic cell in presence of 1J/cm2 light irradiation measured after 4 hrs by annexin V-FITC and propidium iodide staining based flow cytometric analysis (reference value: 0.05%); assay type: functional; in short: as §1
Cavia porcellus [23] = test: Phototoxicity in guinea pig assessed as change in left ear weight 4.5 mg/kg, iv followed by 10 mW/cm2 light irradiation for 10 mins measured after 1 day of light irradiation (reference value: 39.2 +/- 1.8 mg); assay type: organism-based; conditions: in vivo

Structure (SMILES) | Activity (A549 [1]) | Activity (Cavia porcellus [2]) | Activity (A549 [3]) [%] | Activity (A549 [4]) | Drug uptake [5] | Drug uptake [6] | Ratio [7] | Drug uptake [8] | Activity (Mus musculus [9]) | Activity (A549 [10]) [%] | Drug uptake [11] | Activity (Cavia porcellus [12]) [mg] | Activity (Mus musculus [13]) | Activity (Mus musculus [14]) | Activity (A549 [15]) | viability at 4 h [16] [%] | K [17] [s⁻¹] | Drug uptake [18] | Drug uptake [19] | Activity (A549 [20]) | other results
CCC1=C(C)c2cc3[nH]c(cc4nc(c5c6[nH]c(cc1n2)c(C)c6C(=O)C5)[C@@H](CCC(=O)NCC(=O)CCC(=O)O)[C@@H]4C)c(C)c3C(C)OCCO (stereo partly specified) | Active | Non-Toxic | 2.64 | Active | Not Active | Not Active | 1.35 | Active | Non-Toxic | 4.7 | Not Active | 74.3 | Non-Toxic | Non-Toxic | Active | 87.8 | 0.027 | Active | Active | Active | Activity (A549 [21]): 4.63%; Activity (A549 [22]): 67.73%; Activity (Cavia porcellus [23]): 41.6 mg
CCCCOC(C)c1c(C)c2cc3nc(c4c5[nH]c(cc6nc(cc1[nH]2)C(C)=C6CC)c(C)c5C(=O)C4)[C@@H](CCC(=O)NCC(=O)CCC(=O)O)[C@@H]3C (stereo partly specified) | Active | Non-Toxic | 3.13 | Active | Not Active | Not Active | 1.56 | Active | Non-Toxic | 4.78 | Not Active | 75.2 | Non-Toxic | Non-Toxic | Active | 89.8 | 0.0313 | Active | Active | Active | Activity (A549 [21]): 3.16%; Activity (A549 [22]): 83.88%; Activity (Cavia porcellus [23]): 42.3 mg
